The values that follow come from ChEMBL document CHEMBL5316332 (J Med Chem, 2023).

Structures are written as SMILES. The source made the active and inactive calls. The rule behind the calls is not given here.

As a reminder, the IC50 is the concentration that gives 50% inhibition.

The target in data set [1] is Activin receptor type-2B (Homo sapiens, UniProt Q13705). As to the kind of experiment: Inhibition of ACVR2B (unknown origin) by LanthaScreen TR-FRET assay. Summed up:
(§1)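 Outsourced SelectScreen profiling using a LanthaScreen TR-FRET binding format, in which a tight-binding tracer is displaced from the kinase.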

A short description of data set [2]: Inhibition of BMP signalling pathway in BMP2-stimulated human HEK293T cells expressing BRE and luciferase reporter assessed as inhibition of luciferase transactivation by measuring BRE-reporter activity preincubated for 30 mins followed by BMP2 stimulation and measured after 6 hrs by Bright-GLO mediated luciferase assay. Conditions: HEK-293T. The class given is cell-based. The procedure, abridged: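 293T cells stably carrying a BMP-responsive-element luciferase reporter, 2 × 10^4 per well, attached overnight in phenol-red-free DMEM with 2 mM glycine and 2% heat-inactivated FBS. Pretreated 30 min with inhibitor, then 5 ng/mL BMP2 for 6 h. Bright-Glo luminescence read; IC50 by nonlinear regression.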
A general note: A reporter such as luciferase makes a cellular process visible.

The target in data set [3] is T1, Bone morphogenetic protein receptor type-2 (Homo sapiens, UniProt Q13873).
T1 sequence (Q13873 whole entry): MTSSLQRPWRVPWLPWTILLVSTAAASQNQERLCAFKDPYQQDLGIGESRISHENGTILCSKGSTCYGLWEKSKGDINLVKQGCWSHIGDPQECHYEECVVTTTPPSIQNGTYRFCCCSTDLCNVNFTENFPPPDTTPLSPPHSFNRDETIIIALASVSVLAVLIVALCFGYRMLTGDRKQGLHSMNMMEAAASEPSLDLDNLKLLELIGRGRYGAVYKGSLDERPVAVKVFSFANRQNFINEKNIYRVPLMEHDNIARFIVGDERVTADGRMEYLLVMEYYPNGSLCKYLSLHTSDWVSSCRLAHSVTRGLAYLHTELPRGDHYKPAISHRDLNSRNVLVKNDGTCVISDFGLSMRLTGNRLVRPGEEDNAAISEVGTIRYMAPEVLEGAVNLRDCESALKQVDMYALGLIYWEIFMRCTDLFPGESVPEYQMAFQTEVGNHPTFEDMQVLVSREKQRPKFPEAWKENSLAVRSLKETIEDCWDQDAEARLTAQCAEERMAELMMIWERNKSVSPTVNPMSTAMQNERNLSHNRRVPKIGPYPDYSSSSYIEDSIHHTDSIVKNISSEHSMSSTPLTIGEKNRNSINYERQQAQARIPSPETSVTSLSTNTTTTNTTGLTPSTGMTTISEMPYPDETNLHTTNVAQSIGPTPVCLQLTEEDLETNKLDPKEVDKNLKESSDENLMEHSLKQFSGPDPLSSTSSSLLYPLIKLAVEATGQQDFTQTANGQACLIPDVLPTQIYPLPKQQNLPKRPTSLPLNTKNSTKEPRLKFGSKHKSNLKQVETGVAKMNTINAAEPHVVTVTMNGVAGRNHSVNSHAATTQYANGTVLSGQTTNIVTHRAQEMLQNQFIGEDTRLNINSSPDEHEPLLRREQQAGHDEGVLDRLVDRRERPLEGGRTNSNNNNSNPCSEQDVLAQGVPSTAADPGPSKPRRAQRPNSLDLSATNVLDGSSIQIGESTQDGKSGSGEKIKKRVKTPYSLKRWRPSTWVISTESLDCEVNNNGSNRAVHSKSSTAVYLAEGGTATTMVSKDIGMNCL
Nature of the data set: Inhibition of recombinant C-terminal 6His-tagged human BMPR2 (188 to 517 residues) expressed in Escherichia coli Rosetta by LanthaScreen TR-FRET assay. Summed up: as §1
(In general: TR-FRET usually uses a lanthanide donor and a delayed reading to cut background.)

In data set [4] the target is T2, Activin receptor type-1B (Homo sapiens) (UniProt P36896).
T2 sequence (whole entry): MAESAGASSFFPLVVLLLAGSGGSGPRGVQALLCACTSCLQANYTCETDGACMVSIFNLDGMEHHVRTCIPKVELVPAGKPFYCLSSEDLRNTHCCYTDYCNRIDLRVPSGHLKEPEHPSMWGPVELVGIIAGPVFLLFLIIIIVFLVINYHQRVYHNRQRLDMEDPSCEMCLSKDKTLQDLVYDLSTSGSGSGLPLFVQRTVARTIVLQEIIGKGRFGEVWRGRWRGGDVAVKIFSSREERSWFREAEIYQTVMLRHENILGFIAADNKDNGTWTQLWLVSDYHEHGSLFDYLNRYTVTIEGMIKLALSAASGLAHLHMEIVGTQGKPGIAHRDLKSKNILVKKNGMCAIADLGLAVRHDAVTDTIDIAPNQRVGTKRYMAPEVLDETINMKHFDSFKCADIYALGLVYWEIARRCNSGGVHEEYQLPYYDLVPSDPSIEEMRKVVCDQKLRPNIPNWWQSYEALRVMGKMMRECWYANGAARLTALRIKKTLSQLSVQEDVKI
As to the kind of experiment: Inhibition of ACVR1B (unknown origin) by Z'-LYTE assay. Summed up: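 Outsourced SelectScreen profiling by Z'-LYTE, a fluorescence coupled-enzyme kinase activity assay based on protease sensitivity of nonphosphorylated versus phosphorylated peptide.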

Data set [5] addresses Bone morphogenetic protein receptor type-1A (Homo sapiens, UniProt P36894). Nature of the data set: Inhibition of BMPR1A (unknown origin) by LanthaScreen TR-FRET assay. Summed up: as §1
In data set [6] the target is Activin receptor type-2A (Homo sapiens, UniProt P27037). As to the kind of experiment: Inhibition of ACVR2A (unknown origin) by LanthaScreen TR-FRET assay. The procedure, abridged: as §1
Data set [7] has as its target Bone morphogenetic protein receptor type-1B (Homo sapiens, UniProt O00238). As to the kind of experiment: Inhibition of BMPR1B (unknown origin) by LanthaScreen TR-FRET assay. The procedure, abridged:
as §1

Data set [8] concerns the target TGF-beta receptor type-2 (Homo sapiens, UniProt P37173). As to the kind of experiment: Inhibition of TGFBR2 (unknown origin) by LanthaScreen TR-FRET assay. The procedure, abridged: as §1
Data set [9] concerns the target T1, Bone morphogenetic protein receptor type-2. As to the kind of experiment: Inhibition of recombinant C-terminal 6His-tagged human BMPR2 (188 to 517 residues) expressed in Escherichia coli Rosetta assessed as apparent inhibition constant using ATP as substrate incubated for 30 mins by Morrison plot analysis. Conditions: read-out: Ki(app). The procedure, abridged:
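Purified His-tagged BMPR2 kinase domain with no peptide substrate (intrinsic ATPase). 10 μM ATP, 0.02% Tween-20, kinase buffer, 50 μL, enzyme level optimized for initial-velocity conditions. 30 min at 30 °C. Leftover ATP read by Kinase-Glo luminescence, with no-kinase controls. Kiapp from a modified Morrison equation fitted to normalized fractional activity, assuming no specific inhibition mode.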

Data set [10] can be described thus: Metabolic stability in human liver microsomes assessed as half life at 2 uM and mesured upto 60 mins in presence of NADPH by UHPLC-MS analysis. Format: ADME, Microsome. Conditions: microsomes, 1 h, 2 µM. (Liver microsomes are a subcellular fraction often used to study metabolism.)
Data set [11] is described as follows: Metabolic stability in mouse liver microsomes assessed as half life at 2 uM and mesured upto 60 mins in presence of NADPH by UHPLC-MS analysis. Conditions: microsomes, 1 h, 2 µM. Format: ADME, Microsome.

Bone morphogenetic protein receptor type-1A, sequence (P36894 whole entry): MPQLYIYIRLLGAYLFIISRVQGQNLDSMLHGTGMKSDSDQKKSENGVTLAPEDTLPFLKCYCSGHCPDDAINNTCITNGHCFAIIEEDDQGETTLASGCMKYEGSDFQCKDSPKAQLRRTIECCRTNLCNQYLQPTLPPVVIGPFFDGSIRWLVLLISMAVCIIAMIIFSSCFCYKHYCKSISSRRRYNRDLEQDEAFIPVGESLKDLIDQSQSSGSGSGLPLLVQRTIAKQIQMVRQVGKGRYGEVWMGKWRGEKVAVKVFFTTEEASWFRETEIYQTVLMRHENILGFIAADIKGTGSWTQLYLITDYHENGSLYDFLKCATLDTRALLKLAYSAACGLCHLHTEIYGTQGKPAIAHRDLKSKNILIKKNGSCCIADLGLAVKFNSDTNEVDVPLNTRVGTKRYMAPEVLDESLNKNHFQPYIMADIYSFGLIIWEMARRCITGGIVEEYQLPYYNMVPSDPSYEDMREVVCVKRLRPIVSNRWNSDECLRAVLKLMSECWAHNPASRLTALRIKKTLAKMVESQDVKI
Bone morphogenetic protein receptor type-1B, sequence (O00238 whole entry): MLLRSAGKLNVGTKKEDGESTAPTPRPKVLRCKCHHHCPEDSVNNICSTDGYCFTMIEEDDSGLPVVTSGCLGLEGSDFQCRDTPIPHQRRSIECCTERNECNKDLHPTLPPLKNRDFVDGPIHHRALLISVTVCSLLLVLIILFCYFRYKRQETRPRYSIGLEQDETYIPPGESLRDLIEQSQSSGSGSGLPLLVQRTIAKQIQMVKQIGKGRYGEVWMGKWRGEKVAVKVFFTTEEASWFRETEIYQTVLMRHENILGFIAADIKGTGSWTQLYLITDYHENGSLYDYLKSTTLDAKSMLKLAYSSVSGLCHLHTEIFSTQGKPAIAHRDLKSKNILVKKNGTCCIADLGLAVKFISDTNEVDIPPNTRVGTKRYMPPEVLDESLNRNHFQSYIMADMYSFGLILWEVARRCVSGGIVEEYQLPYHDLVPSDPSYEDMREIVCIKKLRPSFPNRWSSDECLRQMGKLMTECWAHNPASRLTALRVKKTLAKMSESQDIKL
Activin receptor type-2B, sequence (Q13705 whole entry): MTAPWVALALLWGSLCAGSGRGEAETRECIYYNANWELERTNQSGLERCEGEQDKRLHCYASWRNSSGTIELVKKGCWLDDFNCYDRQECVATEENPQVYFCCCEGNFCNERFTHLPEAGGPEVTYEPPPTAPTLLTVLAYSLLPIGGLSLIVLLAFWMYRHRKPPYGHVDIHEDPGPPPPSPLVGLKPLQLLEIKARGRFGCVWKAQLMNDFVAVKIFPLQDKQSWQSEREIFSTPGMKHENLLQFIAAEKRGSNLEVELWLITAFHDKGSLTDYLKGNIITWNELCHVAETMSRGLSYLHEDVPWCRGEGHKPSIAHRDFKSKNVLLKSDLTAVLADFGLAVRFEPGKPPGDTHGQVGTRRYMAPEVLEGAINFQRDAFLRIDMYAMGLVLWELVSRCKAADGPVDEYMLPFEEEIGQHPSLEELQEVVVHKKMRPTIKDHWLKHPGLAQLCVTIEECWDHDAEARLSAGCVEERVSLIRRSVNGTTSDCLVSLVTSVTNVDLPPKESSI
Activin receptor type-2A, sequence (P27037 whole entry): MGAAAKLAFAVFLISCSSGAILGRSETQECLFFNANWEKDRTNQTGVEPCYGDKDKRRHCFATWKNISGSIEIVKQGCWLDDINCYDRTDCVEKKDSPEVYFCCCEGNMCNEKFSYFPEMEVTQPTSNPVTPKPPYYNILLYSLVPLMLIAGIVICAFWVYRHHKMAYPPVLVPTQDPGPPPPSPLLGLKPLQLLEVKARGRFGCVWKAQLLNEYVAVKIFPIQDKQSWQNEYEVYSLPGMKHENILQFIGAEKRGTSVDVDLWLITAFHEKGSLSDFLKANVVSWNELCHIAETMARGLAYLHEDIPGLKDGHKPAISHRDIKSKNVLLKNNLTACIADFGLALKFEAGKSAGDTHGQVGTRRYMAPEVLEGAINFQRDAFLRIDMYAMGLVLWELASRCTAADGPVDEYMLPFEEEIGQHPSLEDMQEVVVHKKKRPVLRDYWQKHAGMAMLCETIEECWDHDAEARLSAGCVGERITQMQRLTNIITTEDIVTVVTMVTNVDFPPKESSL
TGF-beta receptor type-2, sequence (P37173 whole entry, the tested form may be a part): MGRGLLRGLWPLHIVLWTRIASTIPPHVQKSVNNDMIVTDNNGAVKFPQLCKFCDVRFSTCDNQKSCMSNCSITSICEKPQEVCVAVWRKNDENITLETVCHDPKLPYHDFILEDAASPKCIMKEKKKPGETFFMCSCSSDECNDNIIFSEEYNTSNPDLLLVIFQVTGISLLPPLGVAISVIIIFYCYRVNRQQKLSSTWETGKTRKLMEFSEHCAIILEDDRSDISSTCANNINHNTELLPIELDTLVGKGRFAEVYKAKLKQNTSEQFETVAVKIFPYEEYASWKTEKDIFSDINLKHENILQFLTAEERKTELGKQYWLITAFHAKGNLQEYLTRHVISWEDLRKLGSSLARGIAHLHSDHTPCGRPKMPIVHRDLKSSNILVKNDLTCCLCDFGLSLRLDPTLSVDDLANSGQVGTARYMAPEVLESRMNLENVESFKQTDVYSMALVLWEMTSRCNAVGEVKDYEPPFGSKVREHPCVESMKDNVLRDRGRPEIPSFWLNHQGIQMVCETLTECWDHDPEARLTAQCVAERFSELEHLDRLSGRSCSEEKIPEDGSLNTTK

As to `CNC(=O)[C@@H]1CC[C@@H](n2c(-c3ccc4cnccc4c3)nc3ccc(C(=O)NCc4cccc(C(N)=O)c4)cc32)C1`, the inhibition entry in [1], in data set [4], in [6] and in data set [8] was “inactive” each time. Also, the IC50 was 24100 nM in data set [2], 1.8 nM in data set [3], above 1000 nM in data set [5] and above 1000 nM in data set [7]. Besides, the Ki in data set [9] turned out to be 6.2 nM.

Take `NC(=O)c1cccc(CNC(=O)c2ccc3nc(-c4ccc5cnccc5c4)n(C4CCCC4)c3c2)c1`: the inhibition entry in data set [1], in data set [4], in data set [6] and in [8] was “inactive” each time. Moreover, the IC50 is 6190 nM in [2], 1.2 nM in data set [3], above 1000 nM in data set [5] and above 1000 nM in [7]. Also, the t1/2 is 80 min in data set [10] and 45 min in [11]. In data set [9], the Ki was found to be 8 nM.

For the compound `COc1cnc(Nc2cccc(S(N)(=O)=O)c2)nc1N1CCN(c2ccccc2)C(=O)C1`, the inhibition entry in data set [1], in data set [4], in [5], in data set [6], in data set [7] and in data set [8] was “inactive” throughout. Further, the IC50 was determined as 6920 nM in [2] and 2.8 nM in data set [3]. Further, the t1/2 in data set [10] is 305 min; in [11], 40 min. For the same compound, in data set [9], the Ki was 7 nM.

As for `CNC(=O)CCc1ccc(C(=O)NCc2cccc(N3CCN(c4nc(Nc5cccc(S(N)(=O)=O)c5)ncc4OC)CC3)c2)cc1`, the inhibition result in data set [1], in data set [4], in data set [5], in data set [6], in data set [7] and in [8] was “inactive” throughout. In addition, the IC50 in data set [2] stood at 4870 nM; in data set [3], 1.6 nM. Besides, the results for the t1/2 in data set [10] and in data set [11] were 22 min and 7 min, respectively. Also, the Ki in data set [9] was 20.6 nM.
